Results as given in ChEMBL document CHEMBL5724801, “EUbOPEN Chemogenomics Library - Multiplex” (2024).
Values joined by “and” are separate entries in the source; they are usually repeats but may differ in a detail not shown here. Equal entries are not always repeated.

Test system: HEK-293T
Assay: Multiplex assay against HEK293T
Format: toxicity, cell-based
Conditions: human
In short: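 Cells were classed with CellPathfinder machine-learning gating, first as Hoechst high-intensity objects or normal cells, then (normal cells) as healthy, pyknosed or fragmented nuclei, and finally (pyknosed cells) as mitotic or apoptotic. Staining of live cells at seeding used Hoechst33342, BioTracker Green Microtubule Cytoskeleton Dye, MitoTracker Red and Annexin V Alexa Fluor 680, with imaging on a CQ1 microscope at 37°C and 5% CO2 after compound addition. Tubulin, mitochondrial-mass and membrane-permeability phenotypes are per cents of healthy-nucleus cells.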

[1] = 12 h, 1 µM, compound concentration 1 uM
[2] = 12 h, 10 µM, compound concentration 10 uM
[3] = 24 h, 1 µM, compound concentration 1 uM
[4] = 24 h, 10 µM, compound concentration 10 uM
[5] = 48 h, 1 µM, compound concentration 1 uM
[6] = 48 h, 10 µM, compound concentration 10 uM

SMILES: CN1CCC(C(=O)c2cccc(NC(=O)c3c(F)cc(F)cc3F)n2)CC1
- Population Apoptotic (%) [1]: 32% and 52%
- Population Fragmented Nuclei (%) [1]: 5%
- Population Healthy Nuclei (%) [1]: 82%
- Population Hoechst High Intensity Objects (%) [1]: 8% and 7%
- Population Membrane Permeable-Phenotype (%) [1]: 0%
- Population Mitochondria Different-Phenotype (%) [1]: 51% and 59%
- Population Mitotic Cells (%) [1]: 67% and 47%
- Population Normal (%) [1]: 91% and 92%
- Population Pyknosed Nuclei (%) [1]: 11% and 12%
- Population Tubulin-Different-Phenotype (%) [1]: 31% and 20%
- Total Cell Count [1]: 396 and 352
- Population Apoptotic (%) [2]: 52% and 53%
- Population Fragmented Nuclei (%) [2]: 6%
- Population Healthy Nuclei (%) [2]: 80%
- Population Hoechst High Intensity Objects (%) [2]: 8% and 10%
- Population Membrane Permeable-Phenotype (%) [2]: 1% and 0%
- Population Mitochondria Different-Phenotype (%) [2]: 55% and 77%
- Population Mitotic Cells (%) [2]: 47% and 46%
- Population Normal (%) [2]: 91% and 89%
- Population Pyknosed Nuclei (%) [2]: 12% and 13%
- Population Tubulin-Different-Phenotype (%) [2]: 50%
- Total Cell Count [2]: 445 and 401
- Population Apoptotic (%) [3]: 26% and 42%
- Population Fragmented Nuclei (%) [3]: 11% and 8%
- Population Healthy Nuclei (%) [3]: 74% and 83%
- Population Hoechst High Intensity Objects (%) [3]: 4% and 3%
- Population Membrane Permeable-Phenotype (%) [3]: 0%
- Population Mitochondria Different-Phenotype (%) [3]: 30% and 39%
- Population Mitotic Cells (%) [3]: 73% and 57%
- Population Normal (%) [3]: 95% and 96%
- Population Pyknosed Nuclei (%) [3]: 13% and 7%
- Population Tubulin-Different-Phenotype (%) [3]: 20% and 17%
- Total Cell Count [3]: 504 and 478
- Population Apoptotic (%) [4]: 25% and 52%
- Population Fragmented Nuclei (%) [4]: 10% and 8%
- Population Healthy Nuclei (%) [4]: 76% and 81%
- Population Hoechst High Intensity Objects (%) [4]: 6% and 8%
- Population Membrane Permeable-Phenotype (%) [4]: 0%
- Population Mitochondria Different-Phenotype (%) [4]: 48% and 64%
- Population Mitotic Cells (%) [4]: 75% and 47%
- Population Normal (%) [4]: 93% and 91%
- Population Pyknosed Nuclei (%) [4]: 13% and 9%
- Population Tubulin-Different-Phenotype (%) [4]: 41% and 34%
- Total Cell Count [4]: 583 and 467
- Population Apoptotic (%) [5]: 22% and 34%
- Population Fragmented Nuclei (%) [5]: 11% and 9%
- Population Healthy Nuclei (%) [5]: 80% and 84%
- Population Hoechst High Intensity Objects (%) [5]: 3%
- Population Membrane Permeable-Phenotype (%) [5]: 1%
- Population Mitochondria Different-Phenotype (%) [5]: 19% and 24%
- Population Mitotic Cells (%) [5]: 77% and 65%
- Population Normal (%) [5]: 96%
- Population Pyknosed Nuclei (%) [5]: 7% and 5%
- Population Tubulin-Different-Phenotype (%) [5]: 12% and 10%
- Total Cell Count [5]: 884 and 692
- Population Apoptotic (%) [6]: 30% and 28%
- Population Fragmented Nuclei (%) [6]: 13% and 10%
- Population Healthy Nuclei (%) [6]: 79% and 81%
- Population Hoechst High Intensity Objects (%) [6]: 4% and 7%
- Population Membrane Permeable-Phenotype (%) [6]: 0%
- Population Mitochondria Different-Phenotype (%) [6]: 35% and 42%
- Population Mitotic Cells (%) [6]: 69% and 71%
- Population Normal (%) [6]: 95% and 92%
- Population Pyknosed Nuclei (%) [6]: 7%
- Population Tubulin-Different-Phenotype (%) [6]: 23% and 25%
- Total Cell Count [6]: 803 and 671

SMILES: N[C@](CC1c2ccccc2Oc2ccccc21)(C(=O)O)[C@H]1C[C@@H]1C(=O)O
- Population Apoptotic (%) [1]: 38% and 54%
- Population Fragmented Nuclei (%) [1]: 6% and 7%
- Population Healthy Nuclei (%) [1]: 83% and 79%
- Population Hoechst High Intensity Objects (%) [1]: 7% and 5%
- Population Membrane Permeable-Phenotype (%) [1]: 0%
- Population Mitochondria Different-Phenotype (%) [1]: 43% and 58%
- Population Mitotic Cells (%) [1]: 61% and 45%
- Population Normal (%) [1]: 92% and 94%
- Population Pyknosed Nuclei (%) [1]: 10% and 12%
- Population Tubulin-Different-Phenotype (%) [1]: 27% and 25%
- Total Cell Count [1]: 447 and 270
- Population Apoptotic (%) [2]: 32%
- Population Fragmented Nuclei (%) [2]: 9% and 4%
- Population Healthy Nuclei (%) [2]: 78% and 81%
- Population Hoechst High Intensity Objects (%) [2]: 8% and 7%
- Population Membrane Permeable-Phenotype (%) [2]: 0%
- Population Mitochondria Different-Phenotype (%) [2]: 40% and 66%
- Population Mitotic Cells (%) [2]: 67%
- Population Normal (%) [2]: 91% and 92%
- Population Pyknosed Nuclei (%) [2]: 12% and 13%
- Population Tubulin-Different-Phenotype (%) [2]: 23% and 31%
- Total Cell Count [2]: 381 and 382
- Population Apoptotic (%) [3]: 21% and 38%
- Population Fragmented Nuclei (%) [3]: 8% and 9%
- Population Healthy Nuclei (%) [3]: 81% and 84%
- Population Hoechst High Intensity Objects (%) [3]: 3% and 5%
- Population Membrane Permeable-Phenotype (%) [3]: 1% and 0%
- Population Mitochondria Different-Phenotype (%) [3]: 24% and 30%
- Population Mitotic Cells (%) [3]: 78% and 61%
- Population Normal (%) [3]: 96% and 94%
- Population Pyknosed Nuclei (%) [3]: 10% and 6%
- Population Tubulin-Different-Phenotype (%) [3]: 15% and 16%
- Total Cell Count [3]: 629 and 368
- Population Apoptotic (%) [4]: 29% and 40%
- Population Fragmented Nuclei (%) [4]: 10% and 6%
- Population Healthy Nuclei (%) [4]: 79% and 82%
- Population Hoechst High Intensity Objects (%) [4]: 5%
- Population Membrane Permeable-Phenotype (%) [4]: 0%
- Population Mitochondria Different-Phenotype (%) [4]: 30% and 41%
- Population Mitotic Cells (%) [4]: 70% and 59%
- Population Normal (%) [4]: 94%
- Population Pyknosed Nuclei (%) [4]: 10% and 11%
- Population Tubulin-Different-Phenotype (%) [4]: 17% and 16%
- Total Cell Count [4]: 510 and 471
- Population Apoptotic (%) [5]: 12% and 17%
- Population Fragmented Nuclei (%) [5]: 11% and 12%
- Population Healthy Nuclei (%) [5]: 80% and 81%
- Population Hoechst High Intensity Objects (%) [5]: 2% and 1%
- Population Membrane Permeable-Phenotype (%) [5]: 2% and 0%
- Population Mitochondria Different-Phenotype (%) [5]: 15% and 17%
- Population Mitotic Cells (%) [5]: 87% and 82%
- Population Normal (%) [5]: 97% and 98%
- Population Pyknosed Nuclei (%) [5]: 7% and 6%
- Population Tubulin-Different-Phenotype (%) [5]: 13% and 10%
- Total Cell Count [5]: 1040 and 654
- Population Apoptotic (%) [6]: 28% and 42%
- Population Fragmented Nuclei (%) [6]: 13%
- Population Healthy Nuclei (%) [6]: 78% and 80%
- Population Hoechst High Intensity Objects (%) [6]: 2% and 4%
- Population Membrane Permeable-Phenotype (%) [6]: 0%
- Population Mitochondria Different-Phenotype (%) [6]: 17% and 25%
- Population Mitotic Cells (%) [6]: 71% and 57%
- Population Normal (%) [6]: 97% and 95%
- Population Pyknosed Nuclei (%) [6]: 8% and 6%
- Population Tubulin-Different-Phenotype (%) [6]: 8% and 12%
- Total Cell Count [6]: 789 and 687
